Assay outcomes as filed in PubChem.
RanGTP-Imp inh: disruptors of Ran-importin-beta complex formation – biochemical, FRET, CFP-Ran, YFP-importin-beta, homogeneous, primary screen; cell-free CFP-Ran/YFP-importin-beta FRET ratio; inhibition, % (concentration not given with the values); actives 1.1% (n = 300,000);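 active = more than half of the replicate wells show a fall in the fluorescence ratio signal beyond about 16%, limit read from the data, passing the limit was not always enough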;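 note: 0% = DMSO wells and 100% = Ran loaded with GDP instead of GTP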
pCIP destab: p/CIP protein destabilization; Q05BA5; F442A p/CIP-EGFP cells, EGFP fluorescence, 16 h; decrease of EGFP signal, % at 10 µM; actives 0.01% (n = 290,000); AID 1984;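 active = EGFP signal decrease of at least 30% at 10 µM or well 3 SD below plate mean, unless failing retest; inactive = the rest, including hits failing retest or dose response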
Runt-SMMHC FRET: Runt domain-CBFb-SMMHC interaction inhibition | Cerulean-Runt/Venus-CBFb-SMMHC FRET ratio 530/480, 1 h | inhibition, % at 20 µM | actives 0.74% (n = 220,000) | AID 1434;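 active = mean inhibition across duplicate retests at 20 µM reaching about 50%, limit read from the data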;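 note: 0% = DMSO wells and 100% = wells with excess untagged CBFb-SMMHC; inhibitors lower the FRET ratio by blocking Runt binding to CBFb-SMMHC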
Runt-CBFb FRET: Runt domain-CBFb interaction inhibition; AID 1496; Cerulean-Runt/Venus-CBFb FRET ratio 530/480, 1 h; actives 0.46% (n = 220,000); inhibition, % at 20 µM;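 active = inhibition over about 50% at 20 µM in the single-dose screen, limit read from the data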;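 note: 0% = DMSO wells and 100% = excess unlabeled CBFb competitor control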
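Measured by: fluorescence energy transfer, 422 nm excitation, 530/480 nm emission; Assay system: Cerulean-Runt domain; Medium: Tris pH 7.5 buffer with BSA; Measure: loss of energy transfer signal; Controls: 5 µM unlabeled CBFb as full-inhibition high control; Incubation: protein complex preformed 1 h, compound exposure 1 h, room temperature, dark.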
Hck-Nef inh: inhibitors of human Hck kinase activated by Nef | Recombinant Hck-YEEI plus Nef, Z-Lyte FRET kinase assay | AID 463187 | inhibition, % at 20 µM | actives 0.68% (n = 220,000);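 active = Hck-Nef kinase inhibition above about 50%, limit read from the data; inactive = inhibition below that limit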;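 note: 0% = DMSO with Hck plus Nef and 100% = Hck alone without Nef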
Target sequence (P08631 whole entry, looked up): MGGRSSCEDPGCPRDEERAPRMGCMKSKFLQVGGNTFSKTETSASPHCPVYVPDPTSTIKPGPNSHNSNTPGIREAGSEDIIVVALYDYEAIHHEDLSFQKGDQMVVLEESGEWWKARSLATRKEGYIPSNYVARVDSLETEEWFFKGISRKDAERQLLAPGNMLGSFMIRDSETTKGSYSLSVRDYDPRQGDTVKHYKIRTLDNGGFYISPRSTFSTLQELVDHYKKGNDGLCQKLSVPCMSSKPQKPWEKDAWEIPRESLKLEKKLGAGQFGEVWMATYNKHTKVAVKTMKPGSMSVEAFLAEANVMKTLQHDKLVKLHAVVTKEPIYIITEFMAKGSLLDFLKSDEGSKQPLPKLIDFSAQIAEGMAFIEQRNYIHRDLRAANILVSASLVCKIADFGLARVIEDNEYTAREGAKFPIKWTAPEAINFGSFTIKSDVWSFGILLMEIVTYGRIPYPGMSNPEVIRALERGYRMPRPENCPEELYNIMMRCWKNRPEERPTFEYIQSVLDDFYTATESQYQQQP
Pemphigus Ab inh: blocks pemphigus antibody binding to human desmoglein-3. P32926. DSG3-coupled beads, scFv-anti-DSG3-GFP binding, flow cytometry; hits give low values. binding (percent of control), % at 10 µM. actives 0.48% (n = 310,000);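 active = binding more than 3 SD below its plate's average and above zero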;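 note: hits lower antibody fragment binding to DSG3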
Hck Nef conf: confirmation of Hck-Nef kinase inhibitors; shares compounds with Hck-Nef inh; Recombinant Hck-YEEI:Nef, Z-Lyte FRET kinase assay; calls only at 10 µM; actives 28% (n = 1,300); AID 463188;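 active = average inhibition of at least 50%, with Z-scores no higher than 3 in both the phospho-tyrosine peptide and fluorescence counterscreens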
* marks the source's active call; other numbers are inactive results. Sampled rows, rich in hits. Any-hit rate of the full collection: about 2.1%.

How did CCN(CC)C(=O)Cc1c(O)c2ccccc2[nH]c1=O do in these assays?
RanGTP-Imp inh: -6.2; pCIP destab: 3.4; Runt-SMMHC FRET: 0.3; Runt-CBFb FRET: -0.2; Hck-Nef inh: 55.8*; Pemphigus Ab inh: 90.3; Hck Nef conf: active

How did S=C(NCC1CCCO1)c1ccc(Br)cc1 (configuration not stated) do in these assays?
RanGTP-Imp inh: -2.7; pCIP destab: 5.7; Pemphigus Ab inh: 122.7

What do the screens show for `Cc1cc2cc(C)c(NCCNC(=O)c3ccccc3Cl)nc2cc1C`?
RanGTP-Imp inh: inconclusive; pCIP destab: -3.0; Runt-SMMHC FRET: -5.3; Runt-CBFb FRET: -2.7; Hck-Nef inh: -2.1; Pemphigus Ab inh: 94.5

How did COc1ccc(-c2csc(NC(=S)NC(=O)/C=C/c3ccco3)n2)cc1Br do in these assays?
RanGTP-Imp inh: -4.0; pCIP destab: -21.3; Runt-SMMHC FRET: -4.6; Runt-CBFb FRET: 0.2; Hck-Nef inh: 78.4*; Pemphigus Ab inh: 95.5; Hck Nef conf: inactive

Results for Cc1c2c(n3c(nc4ccccc43)c1C#N)N(CCN(C)C)CC2 ?
RanGTP-Imp inh: -2.1; pCIP destab: -17.3; Runt-SMMHC FRET: 90.8*; Runt-CBFb FRET: 19.0; Hck-Nef inh: 55.0*; Pemphigus Ab inh: 97.1; Hck Nef conf: inactive

What do the screens show for `O=C(CSc1nc(-c2ccc(F)cc2)nc2c1Cc1ccccc1O2)Nc1cccc(C(=O)O)c1`?
RanGTP-Imp inh: -4.5; pCIP destab: 7.8; Runt-SMMHC FRET: -16.6; Runt-CBFb FRET: 36.6; Hck-Nef inh: 153.3*; Pemphigus Ab inh: 86.0; Hck Nef conf: active

What do the screens show for `CCOC(=O)c1c(NC(=O)N/N=C/c2ccc(O)c(OC)c2)sc(C(C)=O)c1C`?
RanGTP-Imp inh: -4.8; pCIP destab: -5.3; Runt-SMMHC FRET: -6.1; Runt-CBFb FRET: 4.8; Hck-Nef inh: 60.8*; Hck Nef conf: inactive

How did CCCCOc1ccc(C(C)NC(=O)CCS(=O)(=O)Cc2ccccc2Cl)cc1 (configuration not stated) do in these assays?
RanGTP-Imp inh: 9.7; pCIP destab: -2.3; Runt-SMMHC FRET: -7.2; Runt-CBFb FRET: -0.6; Hck-Nef inh: 1.4; Pemphigus Ab inh: 12.6*

What do the screens show for `COC(=O)COc1ccc(C2Nc3c(Cl)ccc(C(=O)O)c3C3C=CCC32)cc1` (configuration not stated)?
RanGTP-Imp inh: 3.2; pCIP destab: -13.1; Runt-SMMHC FRET: -2.9; Runt-CBFb FRET: 18.9; Hck-Nef inh: 76.2*; Pemphigus Ab inh: 108.2; Hck Nef conf: inactive

Results for CCCn1c(NC(=O)c2ccc(Cl)c(S(=O)(=O)N3CCCC3)c2)nc2ccccc21 ?
RanGTP-Imp inh: -1.5; pCIP destab: -13.5; Runt-SMMHC FRET: 4.1; Runt-CBFb FRET: 1.4; Hck-Nef inh: 72.6*; Pemphigus Ab inh: 104.3; Hck Nef conf: active

What do the screens show for `COc1ccc(N2CSC3=C(C#N)C(c4cccc(OC)c4OC)CC(=O)N3C2)cc1` (configuration not stated)?
RanGTP-Imp inh: 2.3; pCIP destab: 3.8; Runt-SMMHC FRET: 32.9; Runt-CBFb FRET: 14.8; Hck-Nef inh: -0.2; Pemphigus Ab inh: 96.1

How did CCCN1CCc2c(sc(NC(=O)c3ccc(S(=O)(=O)N(C)c4ccccc4)cc3)c2C(N)=O)C1 do in these assays?
RanGTP-Imp inh: inconclusive; pCIP destab: -32.2; Pemphigus Ab inh: 122.6

What do the screens show for `CCOC(=O)Nc1ccc2c(COC(=O)C(NS(=O)(=O)c3ccc(Cl)cc3)C(C)O)cc(=O)oc2c1` (configuration not stated)?
Pemphigus Ab inh: 92.4

What do the screens show for `NC(=O)C12CCCC(Br)(CCC1)C2`?
RanGTP-Imp inh: 3.9; pCIP destab: -1.8; Runt-SMMHC FRET: -2.4; Runt-CBFb FRET: 0.6; Hck-Nef inh: 16.1; Pemphigus Ab inh: 100.4

What do the screens show for `CCOC(=O)c1nc(Nc2ccc(Nc3ccccc3)cc2)c2ccccc2n1`?
RanGTP-Imp inh: 0.4; pCIP destab: -13.9; Runt-SMMHC FRET: -3.3; Hck-Nef inh: 94.4*; Pemphigus Ab inh: 99.0; Hck Nef conf: inactive

Results for Cc1cc(C=C2C(=O)c3ccccc3C2=O)c(C)n1-c1cccc(C(=O)O)c1 ?
RanGTP-Imp inh: 1.7; pCIP destab: -8.1; Runt-SMMHC FRET: -114.2; Runt-CBFb FRET: -33.7; Hck-Nef inh: 73.7*; Pemphigus Ab inh: 84.2; Hck Nef conf: active

Results for O=C(COC(=O)c1ccccc1NCCO)Nc1cc(C(F)(F)F)ccc1N1CCOCC1 ?
RanGTP-Imp inh: -2.4; pCIP destab: -21.2

What do the screens show for `COc1ccc(N2CCn3c2nc2c3c(=O)n(CCCc3ccccc3)c(=O)n2C)cc1`?
pCIP destab: 4.2; Runt-SMMHC FRET: -4.2; Runt-CBFb FRET: -3.9

What do the screens show for `C/C(=N\NC(=O)c1cc(-c2cccc([N+](=O)[O-])c2)n[nH]1)c1ccc(F)cc1`?
RanGTP-Imp inh: 2.6; pCIP destab: -1.7; Runt-SMMHC FRET: -3.8; Runt-CBFb FRET: -2.2; Hck-Nef inh: 25.8; Pemphigus Ab inh: 94.3

How did CC(=O)Cc1nnn(-c2cc(C)on2)n1 do in these assays?
RanGTP-Imp inh: 6.8; pCIP destab: -13.1; Runt-SMMHC FRET: 6.5; Runt-CBFb FRET: 1.8; Hck-Nef inh: -9.1

What do the screens show for `O=c1c2[nH]c3ccc(Br)cc3c2ncn1Cc1ccncc1`?
RanGTP-Imp inh: 1.1; pCIP destab: -1.7; Runt-SMMHC FRET: -3.7; Runt-CBFb FRET: 2.6; Hck-Nef inh: -9.5

Results for CC(=O)c1ccc(NC(=O)COC(=O)CCC2CCCC2)cc1 ?
Pemphigus Ab inh: 91.7

Results for COc1ccc(CCNC(=O)c2noc(C)c2[N+](=O)[O-])cc1OC ?
RanGTP-Imp inh: -1.3; pCIP destab: -3.6; Pemphigus Ab inh: 95.5

How did O=C(O)CCCN1C(=O)/C(=C/C=C/c2ccco2)SC1=S do in these assays?
RanGTP-Imp inh: -8.8; pCIP destab: -37.3; Runt-SMMHC FRET: -2.7; Runt-CBFb FRET: 45.5; Hck-Nef inh: 83.5*; Pemphigus Ab inh: 92.2; Hck Nef conf: inactive

What do the screens show for `Nc1n[nH]c2cc(=O)n(-c3cccc(C(F)(F)F)c3)nc12`?
RanGTP-Imp inh: 118.3*; pCIP destab: -7.7; Runt-SMMHC FRET: 85.9*; Runt-CBFb FRET: 64.3*; Hck-Nef inh: 26.0; Pemphigus Ab inh: 95.8
